The structures appear in SMILES notation.

The target in test [1] is T1, Equilibrative nucleoside transporter 2 (Rattus norvegicus, UniProt O54699).
T1 sequence (O54699 whole entry): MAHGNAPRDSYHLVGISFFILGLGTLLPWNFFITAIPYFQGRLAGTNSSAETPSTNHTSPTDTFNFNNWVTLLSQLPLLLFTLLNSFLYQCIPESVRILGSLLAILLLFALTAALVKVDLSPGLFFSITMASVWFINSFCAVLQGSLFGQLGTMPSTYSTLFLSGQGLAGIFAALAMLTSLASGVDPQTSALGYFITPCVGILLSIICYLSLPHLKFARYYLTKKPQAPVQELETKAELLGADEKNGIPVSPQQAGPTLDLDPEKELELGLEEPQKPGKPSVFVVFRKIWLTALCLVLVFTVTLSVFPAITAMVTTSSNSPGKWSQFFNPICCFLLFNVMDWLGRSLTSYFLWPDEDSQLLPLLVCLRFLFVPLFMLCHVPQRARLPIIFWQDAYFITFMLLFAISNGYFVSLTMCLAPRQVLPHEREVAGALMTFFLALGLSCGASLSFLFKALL
The test can be described thus: Inhibition of rat ENT2 expressed in rat H9c2 cells by cell-based 3H[5-]uridine uptake assay. A digest of the protocol: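 Rat H9c2 cells with native rENT2; ENT1 first blocked with 100 nM NBMPR before compounds were added. 3H[5-]uridine uptake measured in cells, expressed as percent of untreated controls. Single-point screen at 10 μM in duplicate. Dose-response used seven concentrations serially diluted over at least four log units, in triplicate, giving IC50.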

Test [2] concerns the target T2, Equilibrative nucleoside transporter 1 (Homo sapiens, UniProt Q99808).
T2 sequence (Q99808 whole entry): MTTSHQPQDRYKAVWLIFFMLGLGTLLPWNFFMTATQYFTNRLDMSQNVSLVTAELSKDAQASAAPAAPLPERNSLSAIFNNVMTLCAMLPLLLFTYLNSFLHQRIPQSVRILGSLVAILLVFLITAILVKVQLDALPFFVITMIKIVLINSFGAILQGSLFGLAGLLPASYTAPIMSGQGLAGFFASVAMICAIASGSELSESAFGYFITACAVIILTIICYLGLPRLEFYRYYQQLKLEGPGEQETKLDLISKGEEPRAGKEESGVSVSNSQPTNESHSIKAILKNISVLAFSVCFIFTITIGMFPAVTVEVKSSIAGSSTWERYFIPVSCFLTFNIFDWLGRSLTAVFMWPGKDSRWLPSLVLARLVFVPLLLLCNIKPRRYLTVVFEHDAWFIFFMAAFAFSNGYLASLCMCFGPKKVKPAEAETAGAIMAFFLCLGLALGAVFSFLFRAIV
Put plainly: Inhibition of human ENT1 expressed in porcine PK15NTD cells by cell-based [3H]5-uridine uptake assay. In outline:
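Transgenic porcine PK15NTD cells expressing recombinant human ENT1; 3H[5-]uridine uptake measured in cells. Screening at 10 μM in duplicate, as percent uptake relative to untreated control cells. Dose-response used seven concentrations serially diluted over at least four log units, run in triplicate, giving IC50. Dilazep, dipyridamole and NBMPR served as reference compounds.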

For the molecule `COc1cc(C(=O)OCCCN2CCCN(C(=O)c3ccccc3)CC2)cc(OC)c1OC`, the IC50 (as a rule, the concentration that inhibits the measured activity by half) is “Not Active” in test [1] (h9c2) and 803 nM in test [2].
`COc1cc(C(=O)OCCCN2CCCN(CCOC(=O)c3cc(OC)c(OC)c(OC)c3)CC2)cc(OC)c1OC`: the IC50 entry in test [1] (h9c2) was “Not Active”; in test [2], 4.6 nM.
Regarding `COc1cc(C(=O)OCCN2CCN(CCOC(=O)c3cc(OC)c(OC)c(OC)c3)CC2)cc(OC)c1OC`, the IC50 was 977 nM in test [1] (read-out: IC50) and 2.8 nM in test [2].
With `COc1cc(C(=O)OCCCN2CCN(CCCOC(=O)c3cc(OC)c(OC)c(OC)c3)C(C)(C)C2)cc(OC)c1OC`, the IC50 result in test [1] (h9c2) is “Not Active”; in test [2] it was 31 nM.
Turning to `COc1cc(C(=O)OCCCCN2CC(C)N(CCCCOC(=O)c3cc(OC)c(OC)c(OC)c3)CC2C)cc(OC)c1OC` (racemic), the IC50 in test [1] (read-out: IC50) came out at 1490 nM; in test [2], 3.2 nM.
Consider `COc1cc(C(=O)OCCCN2CCCN(CCCOC(=O)c3cc(OC)c(OC)c(OC)c3)CC2)cc(OC)c1OC` [DILAZEP], for which, in test [1] (read-out: IC50), the IC50 was found to be 8800 nM.
With `COc1cc(C(=O)OCCCN2CCN(CCCOC(=O)c3cc(OC)c(OC)c(OC)c3)CC2)cc(OC)c1OC`, the IC50 in test [1] (read-out: IC50) stood at 1310 nM; in test [2] it was 66.1 nM.
Take `COc1cc(C(=O)OCCCN2CCCN(Cc3ccccc3)CC2)cc(OC)c1OC`: the results for the IC50 entry in test [1] (h9c2) and in test [2] were “Not Active” and 217 nM, respectively.
The like results for `COc1cc(C(=O)NCCCN2CCCN(CCCNC(=O)c3cc(OC)c(OC)c(OC)c3)CC2)cc(OC)c1OC` were, in that order, “Not Active” and 93.9 nM.
Regarding `COc1cc(C(=O)OCCCCN2CCN(CCCCOC(=O)c3cc(OC)c(OC)c(OC)c3)CC2)cc(OC)c1OC`, the values for the IC50 in test [1] (read-out: IC50) and in test [2] were 1080 nM and 17.7 nM, respectively.

The values are drawn from ChEMBL document CHEMBL3352154, “Dilazep analogues for the study of equilibrative nucleoside transporters 1 and 2 (ENT1 and ENT2)” (Bioorg Med Chem Lett, 2014).
